# Columns and labels:
# D(2) dopamine receptor = D(2) dopamine receptor (Rattus norvegicus, UniProt P61169); assay: Inhibitory activity against rat limbic tissue Dopamine receptor D2; assay type: tissue-based, Limbic system
# In short: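 Rat limbic membranes, handled as in the 5-HT2 assay: 15 min at 37 °C, 50 mM Tris pH 7.6, drug concentration range. 30 nM ketanserin in all tubes to block 5-HT2 sites. Nonspecific binding defined with 10 μM sulpiride. Filtration and counting.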
# Rattus norvegicus [1] = assay: Induction of serotonin syndrome against male Sprague-Dawley CD rats following ip administration of the compound; assay type: functional
# In short: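 Male Sprague–Dawley CD rats (150–250 g), group-housed and acclimated 1 week, given compound or vehicle ip, 8 per group. Forepaw treading, head weaving, tremor, hindlimb abduction, flat body posture and Straub tail each rated 0–3 (maximum 18) over the first 15 min. ED50 by nonlinear regression with inverse prediction.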
# Rattus norvegicus [2] = assay: Antagonistic activity against […] induced serotonin syndrome against male Sprague-Dawley CD rats following ip administration of the compound; assay type: functional
# In short: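 Rats were dosed ip with compound or vehicle (male Sprague–Dawley CD, 150–250 g, 8 per group), then challenged with 8-OH-DPAT 3 mg/kg ip. The six serotonin-syndrome behaviours were each rated 0–3 for a further 15 min. ED50 by nonlinear regression with inverse prediction.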
# Rattus norvegicus [3] = assay: Antagonistic activity against quipazine induced head shakes against male Sprague-Dawley CD rats following ip administration of the compound; assay type: functional
# In short: (§1)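 Male Sprague–Dawley CD rats (200–300 g), 8 per treatment, given compound or vehicle ip 30 min before quipazine 2.5 mg/kg ip or DOI 1.0 mg/kg ip. Rhythmic radial head shakes counted for 30 min after agonist. ED50 by nonlinear regression with inverse prediction.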
# [4] = target: Serotonin 2 (5-HT2) receptor (Rattus norvegicus, UniProt P30994+P08909+P14842); assay: Inhibitory activity against rat cortical 5-hydroxytryptamine 2 receptor; assay type: protein assay
# In short: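 Cortical membranes from male Sprague–Dawley rats, incubated 15 min at 37 °C in 50 mM Tris pH 7.6 with 1.0 nM [3H]ketanserin and a range of drug concentrations. Nonspecific binding defined with 100 μM methysergide. Run by filtration and counting.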
# Rattus norvegicus [5] = assay: Antagonistic activity antagonist DOI induced head shakes against male Sprague-Dawley CD rats following ip administration of the compound; assay type: functional; in short: as §1
# [6] = target: T1, 5-hydroxytryptamine receptor 1A (Rattus norvegicus, UniProt P19327); assay: Inhibitory activity against 5-hydroxytryptamine 1A receptor of rat hippocampal tissue; assay type: tissue-based, Hippocampus
# T1 sequence (P19327 whole entry): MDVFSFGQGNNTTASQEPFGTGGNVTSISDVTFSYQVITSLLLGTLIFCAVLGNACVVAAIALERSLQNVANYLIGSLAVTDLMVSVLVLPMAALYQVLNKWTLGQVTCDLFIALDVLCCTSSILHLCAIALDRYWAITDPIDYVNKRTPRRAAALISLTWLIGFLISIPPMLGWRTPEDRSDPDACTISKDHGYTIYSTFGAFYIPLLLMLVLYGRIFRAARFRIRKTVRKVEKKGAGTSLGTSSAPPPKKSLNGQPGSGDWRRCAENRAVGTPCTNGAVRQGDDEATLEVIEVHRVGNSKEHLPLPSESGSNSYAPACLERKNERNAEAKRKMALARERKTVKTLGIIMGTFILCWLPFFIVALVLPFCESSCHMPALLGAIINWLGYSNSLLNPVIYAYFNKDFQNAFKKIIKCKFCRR
# In short: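 Rat hippocampal membranes from male Sprague–Dawley rats (150–250 g), preincubated 10 min at 37 °C to remove endogenous 5-HT. Used at 0.4–0.6 mg protein with 1.5–1.8 nM [3H]8-OH-DPAT and a range of drug concentrations, 10 min at 37 °C, in 50 mM Tris pH 7.7 with 0.1% ascorbate, 10 μM pargyline and 4 mM CaCl2. Nonspecific binding defined with 1 μM 5-HT. Filtration, scintillation counting. Ki from duplicate assays, 95% CI.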
# [7] = target: T2, 5-hydroxytryptamine receptor 1A (Rattus norvegicus) (UniProt P19327); assay: Inhibitory activity against 5-hydroxytryptamine 1A receptor of rat hippocampal tissue at 0.1 uM; settings: Hippocampus
# T2 sequence (whole entry): T1 sequence (P19327 whole entry)
# [8] = target: D(2) dopamine receptor (Rattus norvegicus) (UniProt P61169); assay: Inhibitory activity against Dopamine receptor D2 of rat limbic tissue at 1 uM; assay type: tissue-based; settings: Limbic system
# [9] = target: D(2) dopamine receptor (Rattus norvegicus) (UniProt P61169); assay: Inhibitory activity against rat limbic tissue Dopamine receptor D2 at 1 uM concentration; assay type: tissue-based; settings: Limbic system
# [10] = target: T1, 5-hydroxytryptamine receptor 1A; assay: Antagonist activity against rat hippocampal tissue 5-hydroxytryptamine 1A receptor; assay type: functional, tissue-based, Hippocampus
# [11] = target: T2, 5-hydroxytryptamine receptor 1A (Rattus norvegicus); assay: Inhibitory activity against rat hippocampal tissue 5-hydroxytryptamine 1A receptor at 1 uM concentration; assay type: tissue-based; settings: Hippocampus
# [12] = target: T2, 5-hydroxytryptamine receptor 1A (Rattus norvegicus); assay: Inhibitory activity against rat hippocampal tissue 5-hydroxytryptamine 1A receptor at 0.1 uM concentration; assay type: tissue-based; settings: Hippocampus
# Chain of D(2) dopamine receptor (Rattus norvegicus) (P61169 whole entry): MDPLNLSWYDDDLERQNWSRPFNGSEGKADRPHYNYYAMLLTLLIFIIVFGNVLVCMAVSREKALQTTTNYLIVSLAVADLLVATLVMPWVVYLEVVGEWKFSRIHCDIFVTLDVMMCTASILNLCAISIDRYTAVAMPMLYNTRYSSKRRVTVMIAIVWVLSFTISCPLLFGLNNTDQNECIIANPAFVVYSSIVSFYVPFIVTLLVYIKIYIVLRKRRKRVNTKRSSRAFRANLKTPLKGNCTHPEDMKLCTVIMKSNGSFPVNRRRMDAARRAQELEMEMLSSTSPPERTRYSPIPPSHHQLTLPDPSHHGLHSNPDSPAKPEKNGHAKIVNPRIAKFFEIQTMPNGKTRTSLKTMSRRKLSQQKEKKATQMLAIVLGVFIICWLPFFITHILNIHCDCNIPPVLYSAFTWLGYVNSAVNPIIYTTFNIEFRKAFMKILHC
# Chain of D(2) dopamine receptor (P61169 whole entry): as above
SMILES,Ki (D(2) dopamine receptor) [nM],Ki [4] [nM],inhibition [7] [%],Ki [10] [nM],further results
Cl.Cl.O=C(NCCN1CCN(c2ncccn2)CC1)C12C[C@H]3C[C@@H](C1)C[C@@H](C2)C3,166,73,,,ED50 (Rattus norvegicus [1]): 12.9 mg/kg; ED50 (Rattus norvegicus [2]): 2.2 mg/kg; ED50 (Rattus norvegicus [3]): 0.6 mg/kg; ED50 (Rattus norvegicus [5]): 1.8 mg/kg; Ki [6]: 1 nM
O=C(OCCCN1CCN(c2ncccn2)CC1)C12CC3C[C@@H](C[C@H]1C3)C2,,,12,,
O=C(NCCCN1CCN(c2ncccn2)CC1)NC12CC3CC(CC1C3)C2,,,69,,inhibition [8]: 6%
COc1ccccc1N1CCN(CCCNC(=O)CC23C[C@H]4C[C@@H](C2)C[C@](C)(C4)C3)CC1,,,,4.4,inhibition [9]: 79%
Cc1cccc(N2CCN(C[C@@H](C)NC(=O)C34C[C@H]5C[C@@H](C3)C[C@@H](C4)C5)CC2)c1C,,,0,,
COc1ccccc1N1CCN(CCNC(=O)NC23C[C@H]4C[C@@H](C2)C[C@@H](C3)C4)CC1,,38,,9,inhibition [9]: 94%
COc1ccccc1N1CCN(C(=O)NC23C[C@H]4C[C@@H](C2)C[C@@H](C3)C4)CC1,,,,,inhibition [11]: 0%
COc1ccccc1N1CCN(CCNC(=O)CC23C[C@H]4C[C@@H](C2)C[C@](C)(C4)C3)CC1,,,,11,inhibition [9]: 70%
O=C(NC12C[C@H]3C[C@@H](C1)C[C@@H](C2)C3)OCCN1CCN(c2ncccn2)CC1,,,34,,
COc1ccccc1N1CCN(CCNC(=O)C23CC4C[C@@H](C[C@H]2C4)C3)CC1.Cl.Cl,,8.2,,0.24,inhibition [9]: 100%
COc1ccccc1N1CCN(CCNC(=O)C23C[C@H]4C[C@@H](C2)C[C@@H](C3)C4)CC1.Cl.Cl,24,274,,1,
Cc1cccc(N2CCN(C[C@H](C)NC(=O)C34C[C@H]5C[C@@H](C3)C[C@@H](C4)C5)CC2)c1C,,,0,,
O=C(OCCCN1CCN(c2cncc(Cl)n2)CC1)C12C[C@H]3C[C@@H](C1)C[C@@H](C2)C3,,,,,inhibition [12]: 5%
COc1ccccc1N1CCN(CCCNC(=O)NC23C[C@H]4C[C@@H](C2)C[C@@H](C3)C4)CC1.Cl.Cl,176,348,,1,
COc1ccccc1N1CCN(CCCNC(=O)C23C[C@H]4C[C@@H](C2)C[C@@H](C3)C4)CC1.Cl.Cl,200,75,,1,ED50 (Rattus norvegicus [1]): 9 mg/kg; ED50 (Rattus norvegicus [2]): 5.8 mg/kg; ED50 (Rattus norvegicus [3]): 4.5 mg/kg; ED50 (Rattus norvegicus [5]): 4.4 mg/kg
C[C@H](CN1CCN(c2ncccn2)CC1)NC(=O)C12C[C@H]3C[C@@H](C1)C[C@@H](C2)C3,153,961,,1.1,
COc1ccccc1N1CCN(CCCNC(=O)C23CC4C[C@@H](C[C@H]2C4)C3)CC1.Cl.Cl,,43.5,,3.3,inhibition [9]: 72%
Cl.Cl.O=C(NCCN1CCN(c2cccc(Cl)c2)CC1)C12C[C@H]3C[C@@H](C1)C[C@@H](C2)C3,129,16.4,,0.89,
C[C@@H](CN1CCN(Cc2ccccc2)CC1)NC(=O)C12C[C@H]3C[C@@H](C1)C[C@@H](C2)C3,,,0,,

# Source: ChEMBL document CHEMBL1132497, “Synthesis and SAR of adatanserin: novel adamantyl aryl- and heteroarylpiperazines with dual serotonin 5-HT(1A) and 5-HT(2) activity as potential anxiolytic and antidepressant agents” (J Med Chem, 1999)
